This passage reports Activity, inhibition and IC50 results from ChEMBL document CHEMBL4033710, “Synthesis and biological evaluation of kresoxim-methyl analogues as novel inhibitors of hypoxia-inducible factor (HIF)-1 accumulation in cancer cells” (Bioorg Med Chem Lett, 2017).

Holding throughout (assay type): functional, cell-based
Test [1] relates to HCT-116. Nature of the test: Increase in intracellular oxygen content in human HCT116 cells at 5 uM after 6 hrs under hypoxic-condition by mono azo rhodamine/Nuclear-ID Red DNA staining based fluorescence assay. In short, it runs like this:
(§1)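 HCT116 cells treated with compound for 6 h under hypoxia and loaded with the hypoxia-sensitive probe mono azo rhodamine (MAR). MAR fluoresces when its azo group is reduced in hypoxia. Nuclei were counterstained with NUCLEAR-ID Red. The value is the MAR/NUCLEAR-ID fluorescence intensity ratio, compared against a hypoxia control by significance testing.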

Test [2] concerns HCT-116. In words: Cytotoxicity against human HCT116 cells at 0.625 to 10 uM after 72 hrs by methylene blue staining based assay. Summed up: (§2)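 HCT116 cells exposed to each analogue for 72 h. Viability read out by methylene blue staining.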
Test [3] deals with HCT-116. In words: Inhibition of hypoxia-induced HIF1-alpha accumulation in human HCT116 cells at 5 uM after 6 hrs by immunoblot analysis. In short, it runs like this: (§3)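 HCT116 cells incubated under hypoxia for 6 h with each compound. HIF-1α protein was detected by immunoblot with specific antibodies, using β-tubulin as loading reference.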
In test [4] the test system is HCT-116. In words: Cytotoxicity against human HCT116 cells at 0.625 to 10 uM after 72 hrs under hypoxic condition by methylene blue staining based assay.
In test [5] the test system is HCT-116. In words: Inhibition of hypoxia-induced HIF1-alpha accumulation in human HCT116 cells after 6 hrs by immunoblot analysis. Summed up: as §3
A general note: Immunoblotting shows a protein as a band on a membrane.

Test [6] has as its system HCT-116. Nature of the test: Increase in intracellular oxygen content in human HCT116 cells after 6 hrs under hypoxic-condition by mono azo rhodamine/ Nuclear-ID Red DNA staining based fluorescence assay. In short, it runs like this:
as §1

In test [7] the test system is HCT-116. Nature of the test: Cytotoxicity against human HCT116 cells after 72 hrs by methylene blue staining based assay. The following applies: HCT-116, 72 h. In short, it runs like this: as §2

SMILES strings stand for the structures. Calls of active or inactive are those of the source. The rule behind the calls is not given here.

As to `CO/N=C(/C(=O)OC)c1ccccc1COc1cccc(O)c1`, in the test with HCT-116 [1], the result was Active.
As to `CO/N=C(/C(=O)OC)c1ccccc1COc1cccc(OCC#N)c1`, the result in the test on HCT-116 [2], in the test with HCT-116 [4] and with HCT-116 [1] was inactive. Besides, the inhibition entry in the test with HCT-116 [3] was “inactive”.
On to `CO/N=C(/C(=O)OC)c1ccccc1COc1cccc(OCc2ccccc2)c1`, for which the result in the test with HCT-116 [1] was Active.
The same measure, in the same setting: next, `CO/N=C(\C)c1cccc(OCc2ccccc2/C(=N\OC)C(=O)OC)c1`: “Active”; `CO/N=C/c1cccc(OCc2ccccc2/C(=N\OC)C(=O)OC)c1`: “Active”.
Same read-out and setting: next, `CO/N=C/c1ccc(OC)c(OCc2ccccc2/C(=N\OC)C(=O)OC)c1`: “Active”.
In general, IC50 refers to the point on the concentration scale where inhibition reaches its midpoint. Consider `CO/N=C(/C(=O)OC)c1ccccc1COc1cccc(OCc2ccc(Cl)cc2)c1`, for which the inhibition result in the test on HCT-116 [5] is “Dose-dependent effect”. In addition, the Activity entry in the test with HCT-116 [6] is “Dose-dependent effect”. The molecule also returned an IC50 in the test on HCT-116 [7] of 1.62 µM. Further, in the test with HCT-116 [4], the outcome was Active.
Turning to `C=Cc1ccc(COc2cccc(OCc3ccccc3/C(=N\OC)C(=O)OC)c2)cc1`, the inhibition result in the test with HCT-116 [5] is “Dose-dependent effect”. The molecule also gave an IC50 in the test on HCT-116 [7] of 1.26 µM. Besides, the result in the test with HCT-116 [4] and in the test on HCT-116 [1] was Active.
`CO/N=C(/C(=O)OC)c1ccccc1COc1cccc(OCc2cc(C(F)(F)F)cc(C(F)(F)F)c2)c1`: the inhibition result with HCT-116 [5] was “Dose-dependent effect”. The molecule further had an IC50 in the test on HCT-116 [7] of 1.36 µM. Besides, the result in the test on HCT-116 [4] and in the test with HCT-116 [1] was Active.
